Assay results: ChEMBL document CHEMBL1125076, “In vivo intracerebral microdialysis studies in rats of MPP+ analogues and related charged species” (1990)

What was measured:
Assay type in all cases: functional
Rattus norvegicus [1] = organism: Rattus norvegicus; test: Percentage of basal lactate efflux before starting the drug perfusion (1 min) with average basal level 689+/-103 pmol/min
Rattus norvegicus [2] = organism: Rattus norvegicus; test: Percentage of basal lactate efflux before starting the drug perfusion (15 min) with average basal level 689+/-103 pmol/min
Procedure, shortened: (§1)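 Rat striatal microdialysis via U-shaped cellulose-membrane cannula, Ringer perfusion. Once lactate efflux stabilized, test compound perfused as 10 mM solution in Ringer for 15–150 min. Dialysate mixed on-line with lactate dehydrogenase (5 mg/mL) and 0.5 mM NAD+ in carbonate buffer pH 9.5. NADH formed was separated by C18 HPLC (0.05 M phosphate, pH 6.8) and detected electrochemically at 650 mV. Samples injected every 5 min. Change expressed as % of basal. At least duplicate experiments.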

Rattus norvegicus [3] = organism: Rattus norvegicus; test: (§2) Percentage of basal lactate efflux before starting the drug perfusion (150 min) with average basal level 689+/-103 pmol/min; procedure, shortened: as §1
Rattus norvegicus [4] = organism: Rattus norvegicus; test: as §2; remark: listed apart in the source

SMILES | Basal (Rattus norvegicus [1]) [%] | Basal (Rattus norvegicus [2]) [%] | also measured
C[n+]1ccc(-c2ccccc2)cc1 | 210 | 280 | –
C[n+]1ccccc1-c1ccccc1 | – | 160 | –
C[n+]1cccc2ccccc21 | – | 190 | Basal (Rattus norvegicus [3]): 200%
Cc1ccccc1-c1cc[n+](C)cc1 | 155 | – | –
Cc1ccc(-[n+]2ccc(C)cc2)cc1 | 180 | 230 | –
Cc1cc(-c2ccccc2)cc[n+]1C | 200 | – | –
C[n+]1ccc(C(C)(C)C)cc1 | – | 106 | –
C[n+]1ccc(-c2ccccc2)nc1 | – | 102 | –
C[n+]1cccc(-c2ccccc2)c1 | – | 240 | –
c1ccc2c(c1)CCNC2 [1,2,3,4-TETRAHYDROISOQUINOLINE] | – | – | Basal (Rattus norvegicus [4]): 98%
